Screening results (PubChem BioAssay)
ABHD4 inh – ABHD4 (mouse) inhibition, primary FP screen. purified mABHD4, FP-Rh probe fluorescence polarization. Q8VD66. inhibition, % at 8.92 µM. hit rate 0.54% among 370,000;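 active means inhibition exceeding the mean over every tested compound plus 3 SD, cut at about 30% in these data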;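 further: 0% = plate median of compound wells and 100% = S159A mutant with DMSO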
Target sequence (Q8VD66 whole entry, looked up): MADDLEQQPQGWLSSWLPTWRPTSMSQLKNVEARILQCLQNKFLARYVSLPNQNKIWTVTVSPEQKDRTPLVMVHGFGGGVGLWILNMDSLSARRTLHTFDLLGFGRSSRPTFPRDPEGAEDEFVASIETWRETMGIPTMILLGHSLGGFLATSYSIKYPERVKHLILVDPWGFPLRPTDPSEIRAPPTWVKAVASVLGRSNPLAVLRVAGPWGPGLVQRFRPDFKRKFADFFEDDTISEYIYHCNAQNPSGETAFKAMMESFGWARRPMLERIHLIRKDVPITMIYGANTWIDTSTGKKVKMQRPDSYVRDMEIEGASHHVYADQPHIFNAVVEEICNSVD
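Material: mouse ABHD4 enzyme, wild type; Benchmarks: S159A mutant high control, sample median low control; Buffer or medium: HEPES pH 7.0, NaCl, Pluronic buffer; Signal: fluorescence polarization; Read-out: percent inhibition of probe binding, normalized to plate controls; Timing: pre-incubation 45 min, probe exposure 60 min, at 25 °C; Dosing: 8.92 µM, single dose.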
SIAE inh – blocks human sialic acid acetylesterase | SIAE FP-Rh probe binding, fluorescence polarization | Q9HAT2 | hit rate 0.69% among 370,000 | AID 1053197 | inhibition, % at 9.66 µM;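 active means inhibition above a cutoff: mean of compounds within the control limits plus 3 SD of those, cut at about 17% in these data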;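 further: 0% = plate median of compound wells and 100% = probe without SIAE protein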
RBBP9 inh – inhibitors of human serine hydrolase RBBP9; O75884; recombinant RBBP9, FP-Rh probe fluorescence polarization; inhibition, % at 7.94 µM; hit rate 0.2% among 220,000;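 active means inhibition above the campaign mean of all tested compounds plus 3 SD, cut at about 14% in these data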;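 further: plate controls were DMSO wells with RBBP9 for no effect and wells lacking RBBP9 protein for full effect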
Target sequence (O75884 whole entry, looked up): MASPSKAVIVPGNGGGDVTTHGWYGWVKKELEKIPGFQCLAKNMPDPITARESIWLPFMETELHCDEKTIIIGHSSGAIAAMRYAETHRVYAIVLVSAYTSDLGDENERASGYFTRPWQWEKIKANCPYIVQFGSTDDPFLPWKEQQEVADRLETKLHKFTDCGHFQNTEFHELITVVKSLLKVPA
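Measured by – fluorescence polarization · Test system – RBBP9 protein · Input – 2.5 µM RBBP9 dispensing solution, before mixing · Measure – percent inhibition from mP, scaled between DMSO and no-protein wells · Benchmarks – DMSO-treated enzyme wells and wells lacking RBBP9 · Times – preincubation 30 min plus labeling 45 min at 25 °C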
HTRA1 inh – HTRA1 (human) protease inhibition; Q92743; recombinant HTRA1, FP-rhodamine activity-based probe, fluorescence polarization; inhibition, % at 5.96 µM; hit rate 0.5% among 340,000; in the data active means inhibition above about 36%;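 further: 0% = enzyme with DMSO and 100% = wells lacking enzyme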
SIAE inh conf – human SIAE inhibition, confirmation; shares compounds with SIAE inh; SIAE FP-Rh activity-based probe, fluorescence polarization; inhibition, % at 9.66 µM; hit rate 13% among 2,300; AID 1117263;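 active means mean inhibition of the replicates above the hit cutoff set in the primary screen, cut at about 17% in these data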;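 further: 0% = SIAE with DMSO and probe and 100% = probe without SIAE; inhibitors lower polarization as more probe stays unbound to SIAE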
Active calls of the source: *; / = not tested or not shown; ! = not active in a repeat. Shown are actives, neighbours in structure and some others; about 1.4% of the full set was active somewhere.

SMILES | ABHD4 inh | SIAE inh | RBBP9 inh | HTRA1 inh | SIAE inh conf
O=C(Nc1ccncc1)C1CCN(S(=O)(=O)c2cccc(C(F)(F)F)c2)CC1 | 4 | 18* | / | 11 | 0
CC(=O)c1ccc(NC(=O)Nc2ccc([N+](=O)[O-])cc2)cc1 | -1 | -1 | -2 | -3 | /
O=C(NCc1cccs1)c1ccccc1 | 2 | 1 | 11 | 0 | /
CC(=O)Nc1ccc(N2C(=O)c3cccc4c(O)ccc(c34)C2=O)cc1 | 24 | 26* | / | 34 | 17*
Cc1cc(OC(=O)c2cc(F)c(F)cc2Cl)nc(C)n1 | 7 | 19* | -3 | 7 | 3
CCN(CC(=O)Nc1c(C(=O)OC)[nH]c2ccc(Cl)cc12)c1ccc2c(c1)OCO2 | 22 | 21* | 4 | 13 | 13
Cc1cc(N=Cc2c(O)n(-c3cccc(C(F)(F)F)c3)c(=O)c3ccccc23)no1 | 2 | 21* | 1 | -11 | -8
COc1cccc(CCNC(=O)CC2C(=O)NCCN2CC(C)(C)C)c1 (configuration not stated) | 3 | 17* | -7 | -2 | -2
Oc1ccc(C[C@H]2CNC(=S)N2CC2CCCN2C[C@H](Cc2ccccc2)N2C[C@H](Cc3ccc(O)cc3)N(CC3CCCCC3)C2=S)cc1 (some centres not stated) | -46 | -38 | / | / | /
CC(=O)N/C(=C\c1ccccc1)C(=O)OCC(=O)Nc1ccc(C)c(S(=O)(=O)N(C)C)c1 | -6 | 21* | / | -10 | 1
O=C(c1ccccc1Oc1ccccc1)N1CCC(Oc2cccnc2)CC1 | -1 | 20* | / | / | 1
CCC(CO)Nc1cccc2c1S(=O)(=O)N(Cc1cn(Cc3ccc(Cl)cc3)nn1)Cc1ccccc1O2 (configuration not stated) | -10 | 3 | / | / | /
O=C(OC12CCCN(C1)/C(=C/c1ccc(Cl)cc1)C2)C1CCCC1 (configuration not stated) | -5 | -1 | / | / | /
Clc1ccc2c(N/N=C/c3ccccc3Br)ccnc2c1 | 3 | 1 | -8 | 0 | /
COc1cc(C=NN2CCN(C(c3ccccc3)c3ccccc3)CC2)cc(OC)c1OC(C)=O | 2 | 7 | / | / | /
NC(=O)C1CCN(c2ncc(Br)s2)CC1 | 27 | 21* | / | / | 4
CCCCn1c(N)c(N(CC(C)C)C(=O)c2ccc(N3C(=O)c4ccccc4C3=O)cc2)c(=O)[nH]c1=O | 3 | -2 | / | -1 | /
COc1ccccc1C(C(=O)c1ccccc1)c1ccc2ccccc2c1 (configuration not stated) | -6 | -12 | / | / | /
O=C1CC(c2ccc(F)cc2)C(n2cncn2)C(O)=C1C1NCCc2ccccc21 (configuration not stated) | 0 | 26* | -7 | 0 | 4
COc1ccc(C(=O)O)nc1C | 5 | 21* | -1 | -2 | 6
COc1cc(NC(=O)Nc2nc(C(N)CCc3ccccc3)cs2)cc(OC)c1OC (configuration not stated) | 16 | 33* | / | / | 22*
O=C(O)C1CCCC2CN3CCc4c([nH]c5ccccc45)C3C(O)C21 (configuration not stated) | 22 | 19* | / | 12 | -3
CC(=O)Nc1cccc(-c2ccnc3c2CC(C)(C(=O)NCc2ccc(F)c(F)c2)O3)c1 (configuration not stated) | 0 | -3 | / | / | /
CN(C)S(=O)(=O)c1ccc(-c2csc(N/N=C/c3ccc(O)cc3)n2)cc1 | -3 | 20* | 3 | 26 | 24*
COc1ccc(N2CC(C(=O)Nc3nnc(SCC(=O)Nc4ccc(NC(C)=O)cc4)s3)CC2=O)cc1 (configuration not stated) | -3 | -8 | / | -7 | /
SMILES | ABHD4 inh | SIAE inh | RBBP9 inh | HTRA1 inh | SIAE inh conf
CN(Cc1ccc2c(c1)CCCN2C)C(=O)[C@H]1O[C@@H](n2cnc3c(N)ncnc32)[C@H](O)[C@@H]1O | 4 | 59* | / | / | 47*
COc1ccc(N=Nc2c(N)n[nH]c2N)cc1 | -1 | 22* | 0 | 1 | 1
CCOc1ccc(/C=C2\SC(=O)N(c3ccc(O)cc3)C2=O)cc1OC | / | / | -11 | / | /
O=C(c1ccc([N+](=O)[O-])cc1)N1CCOCC1 | 5 | 18* | / | 8 | -3
Cc1ccc(-c2nc(C3CCN(S(=O)(=O)c4ccc(C(F)(F)F)cc4)CC3)no2)cc1 | 8 | 2 | -8 | 2 | /
Oc1ccc(CNc2ccccc2C(F)(F)F)c2cccnc12 | 17 | 4 | / | / | /
O=c1[nH][nH]c(=O)c2cc([N+](=O)[O-])ccc12 | 8 | 18*! | / | 6 | 5
COCCNC(=O)C(c1ccc(C)o1)N(C(=O)C(=O)NC1CCCCC1)c1ccc(F)cc1 (configuration not stated) | 1 | 3 | -6 | -7 | /
c1ccc2c(c1)CCN(c1nc3ccccc3n3cnnc13)C2 | -3 | 18* | -7 | -21 | -7
CC(=O)Oc1c2occc2cc2ccc(=O)oc12 | 14 | 20* | 6 | 14 | 2
CCC1(c2ccccc2)NC(=S)N(c2cccc(C)c2C)N1 (configuration not stated) | 3 | 17* | -1 | -4 | -5
COc1cccc(/C=C2\CC3(OC(=O)c4ccccc4)CCCN2C3)c1 (configuration not stated) | 1 | 4 | / | / | /
CC(C)(C)OC(=O)N1CCN(C(=O)Nc2ccc3c(c2)OCCO3)CC1 | -2 | 18* | -12 | 2 | 1
COC(=O)C(NC(=O)c1ccco1)(Nc1ccc(Br)cn1)C(F)(F)F (configuration not stated) | 2 | 22* | -5 | -4 | 0
CCC[C@H]1[C@@H](OC(=O)NCc2cccc(C(F)(F)F)c2)CC[C@@]23CCCN2C(=O)CCC[C@@H]13 | 3 | -3 | / | / | /
CN(C)c1cccc2c(S(=O)(=O)NC(=O)[C@H]3O[C@@H](n4cnc5c(N)ncnc54)[C@H](O)[C@@H]3O)cccc12 | 7 | 56* | / | / | 53*
CC/C(=N/N=C(/CC)c1ccc(O)cc1)c1ccc(O)cc1 | 5 | 4 | / | 3 | /
CCN1CCc2c(OCC(=O)N3CCC(C)CC3)cccc2C1=O | -1 | -5 | -6 | 9 | /
Cn1c(N)c(N=O)c(=O)n(C)c1=O | 0 | 17* | -1 | 1 | 2
C/C(=N\NC(=O)c1ccc([N+](=O)[O-])cc1)c1cc2ccccc2oc1=O | 9 | 17* | -5 | 6 | 7
O=C(c1ccc(N2C(=O)CCC2=O)cc1)N1CCCSC1=Nc1ccccc1 | 6 | 29* | / | -5 | 5
C#CCCC(=O)O[C@H]1CCC[C@@]2(C(=O)N(Cc3ccccc3)c3ccccc32)[C@H]1NC(=O)CCc1ccccc1 | -12 | -6 | / | / | /
Fc1ccc2nc(Nc3nc4cc5c(cc4s3)OCCO5)sc2c1 | 12 | 32* | -14 | -15 | 6
Cc1onc(C(=O)N2CCN(C(c3ccccc3)c3ccccc3)CC2)c1Br | 1 | 1 | / | / | /
Cc1ccc(C(=O)N/C(=C\c2cn(C)c3ccccc23)C(=O)NCCN2CCOCC2)cc1 | 7 | 5 | / | 2 | /
CCc1ccccc1NC(=O)CN(C)C(=O)CSc1nnc(Nc2cccc(C)c2C)s1 | 3 | 6 | -5 | -3 | /
Nc1[nH]c2cc(C(F)(F)F)ccc2c1C(=O)N1CCN(CCc2ccccc2)CC1 | 16 | 9 | / | / | /
COc1ccc(-c2[nH]c(-c3ccc4c(c3)OCO4)nc2-c2ccccc2)cc1 | 15 | 21* | 9 | 18 | 4
